Results: ChEMBL document CHEMBL4261552, “4-Hydroxy-N-[3,5-bis(trifluoromethyl)phenyl]-1,2,5-thiadiazole-3-carboxamide: a novel inhibitor of the canonical NF-κB cascade” (Medchemcomm, 2017)
Calls of active or inactive are those of the source. The rule behind the calls is not given here.

Key:
[1] = molecular target: T1, Inhibitor of nuclear factor kappa-B kinase subunit beta (Homo sapiens) (UniProt O14920); assay: Induction of IKKbeta phosphorylation at S177/181 residues in TNFalpha-stimulated human Jurkat cells at 10 uM preincubated for 60 mins followed by TNFalpha-stimulation for 20 mins by immunoblot analysis; format: cell-based
T1 sequence (whole entry): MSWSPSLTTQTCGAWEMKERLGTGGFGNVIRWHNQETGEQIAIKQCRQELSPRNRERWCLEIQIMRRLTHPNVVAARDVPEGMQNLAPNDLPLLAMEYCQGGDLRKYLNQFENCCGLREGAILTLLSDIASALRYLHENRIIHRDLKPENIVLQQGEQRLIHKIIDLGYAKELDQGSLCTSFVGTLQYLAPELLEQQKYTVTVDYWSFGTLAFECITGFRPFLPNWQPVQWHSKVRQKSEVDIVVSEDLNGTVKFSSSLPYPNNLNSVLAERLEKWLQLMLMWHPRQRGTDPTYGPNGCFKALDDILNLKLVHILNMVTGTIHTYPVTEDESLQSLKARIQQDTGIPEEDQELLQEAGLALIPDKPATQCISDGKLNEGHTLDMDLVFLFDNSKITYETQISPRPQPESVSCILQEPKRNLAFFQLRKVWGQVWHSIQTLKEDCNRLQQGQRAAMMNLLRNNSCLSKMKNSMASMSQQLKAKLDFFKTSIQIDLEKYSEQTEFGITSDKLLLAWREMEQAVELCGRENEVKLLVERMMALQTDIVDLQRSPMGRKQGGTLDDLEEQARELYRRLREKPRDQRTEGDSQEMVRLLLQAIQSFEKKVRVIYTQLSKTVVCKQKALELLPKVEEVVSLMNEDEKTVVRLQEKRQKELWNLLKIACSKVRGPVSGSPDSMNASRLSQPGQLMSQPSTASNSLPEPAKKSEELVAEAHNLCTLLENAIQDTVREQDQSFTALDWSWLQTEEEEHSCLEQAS
How it was run: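 Jurkat E6.1 cells in X-VIVO 15 with 10% FBS, passages 5–10, were pretreated 60 min with 10 µM compound (DMSO vehicle), then stimulated 20 min with TNFα 15 ng/mL. Lysates were made with protease and phosphatase inhibitors, 20 µg/lane was run on 12% SDS-PAGE, and IKKα/IKKβ phosphorylation was detected by immunoblot with ECL. Three independent experiments were run.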

[2] = molecular target: T1, Inhibitor of nuclear factor kappa-B kinase subunit beta (Homo sapiens); assay: Inhibition of human IKKbeta at 100 uM using ERLLDDRHDSGLDSMKDEE as substrate after 60 mins in presence of ATP by ADP-Glo kinase assay relative to control

SMILES: O=C(Nc1cc(C(F)(F)F)cc(C(F)(F)F)c1)c1cc(Cl)ccc1O [IMD-0354]
- Activity [1]: Active
- inhibition [2]: 5.43%
